Assay results reported in ChEMBL document CHEMBL1275331, “Discovery of a novel 5-HT(3) antagonist/5-HT(1A) agonist 3-amino-5,6,7,8-tetrahydro-2-{4-[4-(quinolin-2-yl)piperazin-1-yl]butyl}quinazolin-4(3H)-one (TZB-30878) as an orally bioavailable agent for irritable bowel syndrome” (J Med Chem, 2010).
Activity calls are given as the source filed them. The rule behind the calls is not given here.

What was measured:
[1] = Displacement of [3H]DADLE from human recombinant delta2 opioid receptor
[2] = target: T1, 5-hydroxytryptamine receptor 1A (Homo sapiens) (UniProt P08908); experiment: Agonist activity at human cloned 5HT1A receptor expressed in CHO cells assessed as stimulation of [35S]GTPgammaS binding at 900 uL after 30 mins by liquid scintillation counting; assay type: functional, cell-based
T1 sequence (whole entry): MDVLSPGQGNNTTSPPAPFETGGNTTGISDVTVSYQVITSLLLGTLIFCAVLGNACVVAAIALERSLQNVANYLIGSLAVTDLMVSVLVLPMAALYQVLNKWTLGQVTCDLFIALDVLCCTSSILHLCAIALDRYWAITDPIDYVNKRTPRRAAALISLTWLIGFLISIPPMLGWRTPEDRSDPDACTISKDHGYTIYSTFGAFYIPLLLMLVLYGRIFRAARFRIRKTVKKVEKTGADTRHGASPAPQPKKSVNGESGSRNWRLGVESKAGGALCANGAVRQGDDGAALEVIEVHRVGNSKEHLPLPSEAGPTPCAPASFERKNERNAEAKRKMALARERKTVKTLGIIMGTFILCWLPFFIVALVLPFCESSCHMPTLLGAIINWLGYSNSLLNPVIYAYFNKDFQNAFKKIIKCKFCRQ
Summary of the method: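 Membranes from CHO cells expressing human 5-HT1A were diluted in 20 mM HEPES/3 mM MgCl2/120 mM NaCl, pH 7.4. They were preincubated with 20 μM GDP and test drug for 20 min at 30 °C, then held on ice for 15 min. [35S]GTPγS (100 pM) was added for 30 min at 30 °C. Samples were filtered, washed with cold HEPES/MgCl2 buffer, and bound radioactivity counted; EC50 and Emax reported.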

[3] = target: T2, 5-hydroxytryptamine receptor 3A (Cavia porcellus) (UniProt O70212); experiment: Inhibition of 5HT3 receptor-mediated contraction of guinea pig ileum at 1 umol/L after 20 mins relative to control; assay type: tissue-based
T2 sequence (whole entry): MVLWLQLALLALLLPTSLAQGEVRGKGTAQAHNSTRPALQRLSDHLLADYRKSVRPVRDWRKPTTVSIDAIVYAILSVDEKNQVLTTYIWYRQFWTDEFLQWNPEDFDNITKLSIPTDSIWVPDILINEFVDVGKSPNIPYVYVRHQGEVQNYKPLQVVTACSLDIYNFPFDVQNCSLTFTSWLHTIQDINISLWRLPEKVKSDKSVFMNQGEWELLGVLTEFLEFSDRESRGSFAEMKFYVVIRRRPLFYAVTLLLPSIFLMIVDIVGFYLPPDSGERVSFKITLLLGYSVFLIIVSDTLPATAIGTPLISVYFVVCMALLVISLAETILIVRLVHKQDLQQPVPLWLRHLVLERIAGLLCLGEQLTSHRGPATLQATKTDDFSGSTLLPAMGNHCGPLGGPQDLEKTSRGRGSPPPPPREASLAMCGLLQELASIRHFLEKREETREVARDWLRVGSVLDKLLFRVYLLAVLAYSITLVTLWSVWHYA
Summary of the method: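 Ileum strips in Tyrode solution at 37 °C, gassed 5% CO2/95% O2, isotonic contractions under 1 g load. After at least 3 stable contractions to 10 μM 2-methyl-5-HT, tissue exposed to compound or DMSO vehicle for 20 min, then 10 μM 2-methyl-5-HT re-added; contraction expressed as % inhibition of control.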

[4] = Ratio of drug level in brain to blood in Sprague-Dawley rat at 3 mg/kg, po after 2 hrs; assay type: ADME, organism-based; parameters: dose 3 mg/kg, route oral
Summary of the method: (§1)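 Rats dosed 3 mg/kg orally; total compound levels measured in brain and blood at 2, 4 and 8 h, brain/blood ratio derived. Mean ± SD of three rats.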

[5] = Drug level in Sprague-Dawley rat brain at 3 mg/kg, po after 4 hrs by HPLC analysis; assay type: ADME, organism-based; parameters: dose 3 mg/kg, route oral; settings: read-out: Drug uptake
Summary of the method: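 Total compound concentration was measured in brain and blood at 2, 4 and 8 h after a single oral 3 mg/kg dose. Brain/blood ratio was also derived. Values are mean ± SD of three rats.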

[6] = Ratio of drug level in brain to blood in Sprague-Dawley rat at 3 mg/kg, po after 8 hrs; assay type: ADME, organism-based; parameters: dose 3 mg/kg, route oral; summary of the method: as §1
Rattus norvegicus = experiment: Induction of 5HT1A receptor-mediated behavioral activity in rat assessed as appearance of flat body posture at 10 mg/kg, iv after 30 mins; assay type: functional, organism-based; parameters: dose 10 mg/kg
Summary of the method: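 Rats were conditioned to test procedures over 2 weeks and acclimated to the test cage for 1 h. Vehicle was saline containing diluted HCl. Lower lip retraction and flat body posture were scored on a 0–3 scale at 5, 10, 20 and 30 min after dosing.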

[7] = target: 5-hydroxytryptamine receptor 2A (Rattus norvegicus, UniProt P14842); experiment: Inhibition of rat 5HT2 receptor
5-hydroxytryptamine receptor 2A, sequence (P14842 whole entry): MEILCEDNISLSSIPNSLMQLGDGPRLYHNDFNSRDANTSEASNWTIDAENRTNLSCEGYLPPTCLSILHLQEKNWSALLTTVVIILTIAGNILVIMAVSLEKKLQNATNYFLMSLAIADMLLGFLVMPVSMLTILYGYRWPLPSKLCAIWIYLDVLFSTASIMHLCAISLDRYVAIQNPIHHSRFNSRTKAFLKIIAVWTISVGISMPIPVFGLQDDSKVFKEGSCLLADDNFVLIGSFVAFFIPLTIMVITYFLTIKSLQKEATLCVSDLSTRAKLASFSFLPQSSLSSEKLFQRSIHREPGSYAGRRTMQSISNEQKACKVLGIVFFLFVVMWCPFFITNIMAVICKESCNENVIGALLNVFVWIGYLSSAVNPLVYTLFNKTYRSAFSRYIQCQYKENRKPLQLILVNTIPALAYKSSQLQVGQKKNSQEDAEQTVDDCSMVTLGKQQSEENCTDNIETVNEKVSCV

[8] = target: 5-hydroxytryptamine receptor 4 (Cavia porcellus, UniProt O70528); experiment: Inhibition of guinea pig 5HT4 receptor
5-hydroxytryptamine receptor 4, sequence (O70528 whole entry): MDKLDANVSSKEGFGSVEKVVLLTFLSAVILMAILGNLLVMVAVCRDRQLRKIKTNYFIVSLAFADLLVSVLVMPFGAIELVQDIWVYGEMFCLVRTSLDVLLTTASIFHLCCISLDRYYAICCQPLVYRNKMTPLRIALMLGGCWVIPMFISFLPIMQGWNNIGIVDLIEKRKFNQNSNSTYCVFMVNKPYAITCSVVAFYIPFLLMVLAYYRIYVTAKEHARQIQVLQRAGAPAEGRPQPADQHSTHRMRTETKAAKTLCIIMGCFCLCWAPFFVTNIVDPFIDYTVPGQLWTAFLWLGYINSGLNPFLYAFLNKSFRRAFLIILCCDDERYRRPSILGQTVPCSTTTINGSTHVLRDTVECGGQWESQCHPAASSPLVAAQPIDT

[9] = target: Adrenergic receptor alpha-1 (Rattus norvegicus, UniProt P15823+P23944+P43140); experiment: Displacement of [3H]prazosin from rat cerebral cortex alpha1 adrenergic receptor; assay type: tissue-based
D(1A) dopamine receptor = D(1A) dopamine receptor (Homo sapiens, UniProt P21728); experiment: Displacement of [3H]SCH23390 from human recombinant dopamine D1 receptor
D(1A) dopamine receptor, sequence (P21728 whole entry): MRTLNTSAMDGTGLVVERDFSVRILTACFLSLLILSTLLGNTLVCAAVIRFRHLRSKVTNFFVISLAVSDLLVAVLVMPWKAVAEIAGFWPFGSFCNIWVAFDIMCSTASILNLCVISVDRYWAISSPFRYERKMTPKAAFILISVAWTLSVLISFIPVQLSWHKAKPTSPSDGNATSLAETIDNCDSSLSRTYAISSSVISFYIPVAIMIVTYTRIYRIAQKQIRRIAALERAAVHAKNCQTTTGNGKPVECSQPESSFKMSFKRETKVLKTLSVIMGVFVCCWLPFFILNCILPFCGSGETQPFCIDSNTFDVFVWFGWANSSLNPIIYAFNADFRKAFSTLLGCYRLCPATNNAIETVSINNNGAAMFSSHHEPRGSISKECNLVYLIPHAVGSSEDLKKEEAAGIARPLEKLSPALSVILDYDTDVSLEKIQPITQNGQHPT

[10] = target: Neuropeptide Y receptor type 1 (Homo sapiens, UniProt P25929); experiment: Displacement of [125I]peptide YY from NPY1 receptor in human SK-N-MC cells; assay type: cell-based
Neuropeptide Y receptor type 1, sequence (P25929 whole entry): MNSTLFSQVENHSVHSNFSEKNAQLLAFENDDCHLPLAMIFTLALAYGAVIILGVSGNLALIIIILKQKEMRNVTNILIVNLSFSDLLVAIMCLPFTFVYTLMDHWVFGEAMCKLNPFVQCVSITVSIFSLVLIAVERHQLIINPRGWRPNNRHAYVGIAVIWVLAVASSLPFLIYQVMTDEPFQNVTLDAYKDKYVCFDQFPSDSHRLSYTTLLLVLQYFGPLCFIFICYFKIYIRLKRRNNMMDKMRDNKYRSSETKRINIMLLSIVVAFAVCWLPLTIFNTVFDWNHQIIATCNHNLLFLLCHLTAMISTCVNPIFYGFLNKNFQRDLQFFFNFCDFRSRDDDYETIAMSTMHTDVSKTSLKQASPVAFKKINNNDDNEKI

[11] = target: 5-hydroxytryptamine receptor 5A (Homo sapiens, UniProt P47898); experiment: Displacement of [3H]LSD from human recombinant 5HT5A receptor
5-hydroxytryptamine receptor 5A, sequence (P47898 whole entry): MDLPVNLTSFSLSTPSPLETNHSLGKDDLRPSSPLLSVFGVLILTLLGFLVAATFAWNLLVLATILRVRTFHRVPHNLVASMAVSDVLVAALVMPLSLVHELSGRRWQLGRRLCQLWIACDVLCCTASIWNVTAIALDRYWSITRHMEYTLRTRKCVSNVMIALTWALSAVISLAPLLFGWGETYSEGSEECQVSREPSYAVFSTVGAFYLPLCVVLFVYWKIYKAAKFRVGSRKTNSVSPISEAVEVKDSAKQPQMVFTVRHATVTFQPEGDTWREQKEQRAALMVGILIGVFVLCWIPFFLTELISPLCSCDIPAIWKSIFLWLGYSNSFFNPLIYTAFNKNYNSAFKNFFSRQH

[12] = target: T3, 5-hydroxytryptamine receptor 3A (Homo sapiens, UniProt P46098); experiment: Displacement of [3H]BRL-43694 from human recombinant 5HT3 receptor
T3 sequence (P46098 whole entry): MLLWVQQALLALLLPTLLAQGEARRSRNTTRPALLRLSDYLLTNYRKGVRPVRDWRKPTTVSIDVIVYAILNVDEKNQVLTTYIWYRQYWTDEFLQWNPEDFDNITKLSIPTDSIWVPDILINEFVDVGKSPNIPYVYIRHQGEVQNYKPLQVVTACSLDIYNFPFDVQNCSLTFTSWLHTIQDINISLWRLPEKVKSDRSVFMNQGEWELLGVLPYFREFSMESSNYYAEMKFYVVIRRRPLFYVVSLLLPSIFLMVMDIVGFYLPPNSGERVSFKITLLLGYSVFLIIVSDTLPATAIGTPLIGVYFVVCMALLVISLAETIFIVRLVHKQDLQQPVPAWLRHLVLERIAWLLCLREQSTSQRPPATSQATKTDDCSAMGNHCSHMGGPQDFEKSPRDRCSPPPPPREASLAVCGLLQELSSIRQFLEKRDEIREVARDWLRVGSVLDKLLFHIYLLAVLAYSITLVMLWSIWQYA

[13] = target: 5-hydroxytryptamine receptor 7 (Homo sapiens, UniProt P34969); experiment: Displacement of [3H]LSD from human recombinant 5HT7 receptor
5-hydroxytryptamine receptor 7, sequence (P34969 whole entry): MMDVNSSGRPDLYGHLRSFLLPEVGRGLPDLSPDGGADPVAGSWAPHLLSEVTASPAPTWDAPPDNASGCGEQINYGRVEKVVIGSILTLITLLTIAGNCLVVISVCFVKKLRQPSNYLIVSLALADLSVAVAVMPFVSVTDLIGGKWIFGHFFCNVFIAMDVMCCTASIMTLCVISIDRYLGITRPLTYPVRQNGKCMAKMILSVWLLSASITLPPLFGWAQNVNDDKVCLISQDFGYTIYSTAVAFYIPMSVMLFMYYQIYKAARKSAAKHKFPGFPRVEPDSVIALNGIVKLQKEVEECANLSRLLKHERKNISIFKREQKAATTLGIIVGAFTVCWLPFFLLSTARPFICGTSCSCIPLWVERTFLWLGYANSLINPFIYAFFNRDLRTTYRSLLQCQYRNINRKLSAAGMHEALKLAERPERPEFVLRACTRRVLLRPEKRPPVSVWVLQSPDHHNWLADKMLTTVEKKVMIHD

With `Nn1c(CCCCN2CCN(c3ccc4ccccc4n3)CC2)nc2c(c1=O)CCCC2` the IC50 [1] was over 1000 nM, the Emax [2] was 99.8% and the inhibition [3] was 96.8%. The Kp at 2 h [4] was 2.56, the concentration at 4 h [5] was 70.2 nM and the Kp at 8 h [6] was 6.54. The Activity (Rattus norvegicus) was “Active”, the IC50 [7] was 100 nM and the IC50 [8] was over 1000 nM. For the same compound, the IC50 [9] was 1 ×10⁻⁶ mol/L, the IC50 (D(1A) dopamine receptor) was over 1000 nM and the IC50 [10] was over 1000 nM. For the same compound, the IC50 [11] was over 1000 nM, the IC50 [12] was over 8.93 nM and the IC50 [13] was 1000 nM.
